Experimental findings from ChEMBL document CHEMBL4152210, “Design, synthesis, anti-lung cancer activity, and chemosensitization of tumor-selective MCACs based on ROS-mediated JNK pathway activation and NF-κB pathway inhibition” (Eur J Med Chem, 2018) are described below.

In one data set the test system is L02. Kind of data set: Cytotoxicity against human HL7702 cells assessed as reduction in cell viability after 72 hrs by MTT assay. Format: cell-based. To be noted: L02, 72 h. In short, it runs like this:
(§1)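 Cells in RPMI 1640 with 10% heat-inactivated FBS and penicillin/streptomycin at 37 °C, 5% CO2. Seeded at 4000 per well, adhered overnight, then exposed to graded compound concentrations in triplicate wells for 72 h. MTT (5 mg/mL stock) added for 4 h, dissolved in DMSO, A490 read. IC50 is the concentration reducing viability by 50% versus untreated control.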

For the next data set, the system named is NCI-H1975. Kind of data set: Cytotoxicity against human NCI-H1975 cells assessed as reduction in cell viability after 72 hrs by MTT assay. To be noted: NCI-H1975, 72 h. It counts as functional, cell-based. Put shortly:
as §1

Data set [1] is described as follows: Selectivity index, ratio of IC50 for human HL7702 cells to IC50 for human NCI-H1975 cells. It counts as toxicity. Put shortly: (§2)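 Selectivity index taken as the logarithm of the ratio of the HL7702 IC50 to the cancer-line IC50. […] Not calculated when an IC50 was lacking.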
Data set [2] concerns A549. Kind of data set: Cytotoxicity against human A549 cells assessed as reduction in cell viability after 72 hrs by MTT assay. Format: functional, cell-based. To be noted: A549, 72 h. Put shortly:
as §1

For another data set, the system named is NCI-H460. The data set is described as follows: Cytotoxicity against human H460 cells assessed as reduction in cell viability after 72 hrs by MTT assay. Format: functional, cell-based. To be noted: NCI-H460, 72 h. In short, it runs like this:
as §1
On the technique in general: Tetrazolium dyes change colour on reduction, which living cells bring about.

Data set [3] is described as follows: Selectivity index, ratio of IC50 for human HL7702 cells to IC50 for human A549 cells. Format: toxicity. In short, it runs like this:
as §2

The nature of data set [4]: Selectivity index, ratio of IC50 for human HL7702 cells to IC50 for human H460 cells. It counts as toxicity. Put shortly:
as §2

Data set [5] can be described thus: Selectivity index, ratio of IC50 for human HL7702 cells to IC50 for human NCI-H1650 cells. It counts as toxicity. In short, it runs like this:
as §2

For the next data set, the system named is NCI-H1650. The data set is described as follows: Cytotoxicity against human NCI-H1650 cells assessed as reduction in cell viability after 72 hrs by MTT assay. Format: functional, cell-based. To be noted: NCI-H1650, 72 h. In short, it runs like this: as §1
The test system of data set [6] is A549. Kind of data set: Anticlonogenic activity against human A549 cells assessed as inhibition of clonogenic growth at 9 uM incubated for 2 days followed by replacement of growth media and measured after 8 days by crystal violet staining-based assay relative to control. Format: functional. In short, it runs like this:
(§3)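 A549 cells grown in 1640 medium with 10% heat-inactivated FBS at 37 °C, 5% CO2. Seeded at 1000 cells per well, then exposed to drug or left untreated. Medium, with or without drug, replaced after 2 days. 8 days later colonies fixed with 1% methanol and 1% formaldehyde, stained with 0.5% crystal violet and photographed. Percent inhibition expressed relative to control.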

The test system of data set [7] is A549. The data set is described as follows: Anticlonogenic activity against human A549 cells assessed as inhibition of clonogenic growth at 3 uM incubated for 2 days followed by replacement of growth media and measured after 8 days by crystal violet staining-based assay relative to control. It counts as functional. Put shortly:
as §3

Structures are written as SMILES.

With `COc1cc(/C=C/C(=O)CC(=O)/C=C/c2ccc(O)c(OC)c2)ccc1O` [CURCUMIN], the IC50 with L02 amounted to 7.2 µM; in the data set with NCI-H1975, 1.4 µM; in the data set with A549 [2], 6.8 µM; in the data set with NCI-H460, 8.5 µM. In addition, the “log(RatioIC50)” value in [1] is 0.71; in data set [3] it was 0.02; in [4], -0.07; in [5] it was -0.45.

Consider `COc1cc(/C=C2\CN(C(=O)C(C)C)C/C(=C\c3cc(OC)c(OC)c(OC)c3)C2=O)cc(OC)c1OC`, for which the IC50 in the data set on L02 turned out to be 12.2 µM; in the data set with NCI-H1975, 1.9 µM; with A549 [2], 0.8 µM; in the data set on NCI-H1650, 10.8 µM; in the data set on NCI-H460, 2 µM. For the same molecule, the “log(RatioIC50)” value in data set [1] worked out at 0.81; in data set [3], 1.18; in data set [4], 0.79; in [5], 0.05.

As for `COc1cc(/C=C2\CN(C(=O)c3ccccc3F)C/C(=C\c3cc(OC)c(OC)c(OC)c3)C2=O)cc(OC)c1OC`, the IC50 with L02 was 4.4 µM; in the data set with NCI-H1975, 1.4 µM; in the data set on A549 [2], 0.7 µM; in the data set with NCI-H1650 it was 1.9 µM; with NCI-H460 it was 1.5 µM. Besides, the “log(RatioIC50)” value in data set [1] was found to be 0.5; in data set [3], 0.8; in [4], 0.47; in data set [5] it was 0.36.

In the case of `CCC(=O)N1C/C(=C\c2cc(OC)c(OC)c(OC)c2)C(=O)/C(=C/c2cc(OC)c(OC)c(OC)c2)C1`, the IC50 in the data set on L02 was determined as 4.2 µM; with NCI-H1975, 1.7 µM; in the data set with A549 [2], 0.8 µM; in the data set with NCI-H1650, 4.4 µM; in the data set on NCI-H460, 2.7 µM. For the same molecule, the “log(RatioIC50)” value in data set [1] is 0.39; in data set [3], 0.72; in data set [4], 0.19; in data set [5], -0.02.

Consider `CCN1C/C(=C\c2ccc(OC)c(OC)c2)C(=O)/C(=C/c2ccc(OC)c(OC)c2)C1`, for which the IC50 in the data set on L02 amounted to 9.8 µM; in the data set with NCI-H1975 it was 8.5 µM; in the data set with A549 [2], 3.6 µM; in the data set on NCI-H1650, 12 µM; in the data set on NCI-H460, 3.6 µM. The “log(RatioIC50)” value in data set [1] is on record as 0.06; in data set [3] it was 0.43; in [4], 0.43; in data set [5], -0.09.

In the case of `COc1cc(/C=C2\CN(C(=O)CCC(=O)O)C/C(=C\c3cc(OC)c(OC)c(OC)c3)C2=O)cc(OC)c1OC`, the IC50 was above 60 µM in the data set on L02; above 60 µM in the data set with NCI-H1975; 17.9 µM with A549 [2]; above 60 µM in the data set on NCI-H1650; above 60 µM with NCI-H460.

On to `Cc1ccc2nc(NCCN)c3ncc(C)n3c2c1` [BMS-345541], for which the IC50 with L02 was determined as 15.3 µM; in the data set on NCI-H1975, 8 µM; with A549 [2], 8.6 µM; in the data set on NCI-H1650, 9.3 µM; with NCI-H460 it was 2.8 µM. Further, the “log(RatioIC50)” value in data set [1] came out at 0.28; in data set [3] it was 0.25; in data set [4] it was 0.74; in data set [5], 0.22.

As to `CCN1C/C(=C\c2cc(OC)c(OC)c(OC)c2)C(=O)/C(=C/c2cc(OC)c(OC)c(OC)c2)C1`, the IC50 with L02 stood at 12.8 µM; in the data set with NCI-H1975, 6.5 µM; in the data set on A549 [2], 4.2 µM; in the data set with NCI-H1650, 8.2 µM; in the data set with NCI-H460, 4.9 µM. In addition, the “log(RatioIC50)” value in data set [1] turned out to be 0.29; in data set [3], 0.48; in [4], 0.42; in [5] it was 0.19.

`O=c1[nH]cc(F)c(=O)[nH]1` [FLUOROURACIL]: the inhibition at 9 µM with A549 [6] was 70%. For the same molecule, in the data set on A549 [7], the inhibition at 3 µM came to 38%.

Regarding `COc1cc(/C=C2\CNC/C(=C\c3cc(OC)c(OC)c(OC)c3)C2=O)cc(OC)c1OC`, the 50% inhibitory concentration (IC50) in the data set with L02 is 7.6 µM; with NCI-H1975, 4 µM; in the data set on A549 [2], 1.2 µM; with NCI-H1650, 4.2 µM; with NCI-H460, 1.5 µM. Moreover, the “log(RatioIC50)” value amounted to 0.28 in [1], 0.8 in [3], 0.7 in data set [4] and 0.26 in data set [5].

With `COc1ccc(/C=C2\CNC/C(=C\c3ccc(OC)c(OC)c3)C2=O)cc1OC`, the IC50 with L02 is 15.1 µM; in the data set on NCI-H1975, 10.3 µM; in the data set with A549 [2], 2.9 µM; with NCI-H1650, 16.7 µM; in the data set on NCI-H460, 6.4 µM. The “log(RatioIC50)” value in data set [1] is 0.17; in data set [3], 0.72; in [4] it was 0.37; in [5] it was -0.04.

Take `COc1ccc(/C=C2\CN(C)C/C(=C\c3ccc(OC)c(OC)c3)C2=O)cc1OC`: the IC50 in the data set with L02 is 18.2 µM; with NCI-H1975, 6.6 µM; with A549 [2], 1.3 µM; in the data set on NCI-H1650, 9 µM; with NCI-H460, 3.1 µM. The “log(RatioIC50)” value in data set [1] was determined as 0.44; in [3], 1.15; in data set [4], 0.77; in [5], 0.31.

As to `CCCN1C/C(=C\c2ccc(OC)c(OC)c2)C(=O)/C(=C/c2ccc(OC)c(OC)c2)C1`, the IC50 in the data set on L02 was 21 µM; with NCI-H1975 it was 11.2 µM; in the data set on A549 [2], 4.2 µM; in the data set on NCI-H1650, 16 µM; in the data set on NCI-H460, 4.1 µM. In addition, the “log(RatioIC50)” value was 0.27 in data set [1], 0.7 in data set [3], 0.71 in [4] and 0.12 in data set [5].

For the molecule `O=C1/C(=C/c2ccccc2F)CNC/C1=C\c1ccccc1F`, the IC50 in the data set on L02 stood at 5.1 µM; in the data set on NCI-H1975 it was 1.3 µM; with A549 [2] it was 2.4 µM; with NCI-H1650, 1.7 µM; in the data set on NCI-H460, 1.2 µM. The “log(RatioIC50)” value is 0.59 in [1], 0.33 in data set [3], 0.63 in [4] and 0.48 in data set [5].

As usually defined, the IC50 is the concentration at which inhibition is half-maximal. In general, inhibition refers to the drop in the measured response relative to a control, in per cent.
